Shown are actives, neighbours in structure and some others; about 2.2% of the full set was active somewhere.
Mcl1 Noxa PPI = Mcl-1/Noxa interaction inhibition; Q07820; TR-FRET Mcl-1/Noxa peptide binding, 2 h; inhibition, % at 21.7 µM; 220,000 tested, 1.5% active;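 active = compounds that cut the protein-peptide binding signal by more than 50% relative to plate controls in a single-dose test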;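 note: His-tagged Mcl-1 with rhodamine Noxa BH3 peptide and terbium anti-His antibody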
Target sequence (Q07820 whole entry, looked up): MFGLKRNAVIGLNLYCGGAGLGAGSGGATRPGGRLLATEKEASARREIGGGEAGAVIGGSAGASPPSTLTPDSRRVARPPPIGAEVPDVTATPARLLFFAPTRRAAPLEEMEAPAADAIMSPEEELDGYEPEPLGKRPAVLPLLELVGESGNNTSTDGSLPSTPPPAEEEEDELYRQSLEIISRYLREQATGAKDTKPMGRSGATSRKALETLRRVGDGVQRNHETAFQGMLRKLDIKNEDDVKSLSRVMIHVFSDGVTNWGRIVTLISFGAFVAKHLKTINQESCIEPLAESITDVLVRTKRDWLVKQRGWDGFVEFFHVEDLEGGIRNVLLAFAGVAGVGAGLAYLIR
Bim-Mcl-1 = human Bim-Mcl-1 interaction inhibition; Q07820; Bead-based flow cytometry, Bim peptide-Mcl-1 binding; inhibition, % at 10 µM; 190,000 tested, 0.1% active; AID 1009; in the data active = inhibition above about 40%
RBBP9 inhibitor = blocks human serine hydrolase RBBP9. O75884. recombinant RBBP9, FP-Rh probe fluorescence polarization. inhibition, % at 7.94 µM. 220,000 tested, 0.2% active. AID 1515;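 active = inhibition above the campaign mean of all tested compounds plus 3 SD, cut at about 14% in these data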
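Test system: recombinant human RBBP9. Quantity: 2.5 µM RBBP9 dispensing solution, before mixing. Detection: FP readout at 525/598 nm. Reagent: Serine-hydrolase probe FP-Rh, 375 nM pre-mixing. Measure: % inhibition. Control set: DMSO-treated enzyme wells and wells lacking RBBP9. Buffer or medium: Tris-NaCl-Pluronic buffer, pH 8.0. Times: preincubation 30 min plus labeling 45 min at 25 °C.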
Mcl1-Bid inh = disrupts binding of human Mcl-1 to Bid peptide | Q07820 | TR-FRET Mcl-1/Bid-Dy647 peptide binding, 1536-well | inhibition, % at 21.7 µM | 220,000 tested, 0.97% active | AID 1021;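 active = compounds that cut the binding signal by more than half at the single screening dose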;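 note: His-tagged Mcl-1 with europium anti-His antibody binding Bid BH3 peptide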
MCL1 BIM primary = inhibitors of human MCL1 binding to BIM-BH3 peptide | Q07820 | GST-MCL1 / FITC-Bim-BH3 fluorescence polarization | inhibition, % at 10.9 µM | 320,000 tested, 0.68% active | AID 2057;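 active = inhibition above the mean inhibition of all tested compounds plus 3 SD, set per campaign, cut at about 40% in these data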;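 note: higher means more loss of mP so more displacement of Bim peptide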
EBV gp42 block = blocks Epstein-Barr virus glycoprotein 42 binding; Fluorescence polarization binding assay, mP read-out; inhibition, % (tested at 21.74 µM); 220,000 tested, 0.42% active; AID 1085; in the data active = inhibition above about 50%
Bcl-xL conf = Bcl-xL (human) inhibition, MCL1 counter-screen confirmation; shares compounds with MCL1 BIM primary; GST-Bcl-xL / FITC-Bim BH3 peptide FP binding; AID 2166; 1,700 tested, 54% active; inhibition, % at 10.9 µM;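 active = inhibition above a cutoff equal to the mean inhibition of all tested compounds plus 3 SD, cut at about 30% in these data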
Target sequence (Q07817 whole entry, looked up): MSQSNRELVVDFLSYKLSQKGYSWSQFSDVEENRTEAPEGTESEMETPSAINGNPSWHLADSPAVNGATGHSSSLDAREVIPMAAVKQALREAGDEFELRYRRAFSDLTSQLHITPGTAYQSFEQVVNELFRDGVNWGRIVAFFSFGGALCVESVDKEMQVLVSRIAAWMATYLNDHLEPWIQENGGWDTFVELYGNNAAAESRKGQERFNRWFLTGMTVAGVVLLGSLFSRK
MCL1 inh confirm = confirmation of human MCL1 and BIM-BH3 interaction inhibitors | shares compounds with MCL1 BIM primary | GST-MCL1 / FITC-Bim-BH3 fluorescence polarization | inhibition, % at 10.9 µM | 1,700 tested, 61% active;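 active = inhibition above the average of all tested compounds plus 3 SD, cut at about 40% in these data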
Hits are given with their value.

CC1CCCN(Cc2c(O)ccc3c2O/C(=C\c2ccco2)C3=O)C1 (configuration not stated) was read as Mcl1 Noxa PPI 58.1, Bim-Mcl-1 inactive, RBBP9 inhibitor inactive, Mcl1-Bid inh inactive, MCL1 BIM primary 151.7, EBV gp42 block inactive, Bcl-xL conf 119.4 and MCL1 inh confirm 133.1.
Screening COc1cccc(C(=O)Nc2ccncc2)c1 returned Mcl1 Noxa PPI inactive, Bim-Mcl-1 inactive, RBBP9 inhibitor inactive, Mcl1-Bid inh inactive, MCL1 BIM primary 45.1, EBV gp42 block inactive, Bcl-xL conf inactive and MCL1 inh confirm inactive.
For COc1cc(OC)cc(C(=O)NC(C(=O)Nc2ccc3c(c2)OCO3)C(C)C)c1 (configuration not stated) the results were MCL1 BIM primary inactive.
Screening Cc1cccc(NC(=O)C2SC(=Nc3c(C)cccc3C)C(C(=O)N3CCOCC3)=C2N)c1 (configuration not stated) returned Mcl1 Noxa PPI inactive, Bim-Mcl-1 inactive, RBBP9 inhibitor inactive, Mcl1-Bid inh inactive, MCL1 BIM primary inactive and EBV gp42 block inactive.
Cc1ccc2[nH]c(=O)c(CN(CCCN(C)C)C(=S)NCCc3ccccc3)cc2c1 was read as Mcl1 Noxa PPI inactive, Bim-Mcl-1 inactive, RBBP9 inhibitor inactive, Mcl1-Bid inh inactive, MCL1 BIM primary inactive and EBV gp42 block inactive.
For CCN1CCN(Cc2c(O)ccc3c2O/C(=C\c2ccccc2)C3=O)CC1 the results were Mcl1 Noxa PPI inactive, Bim-Mcl-1 inactive, RBBP9 inhibitor inactive, Mcl1-Bid inh inactive, MCL1 BIM primary 54.9, EBV gp42 block inactive, Bcl-xL conf 59.0 and MCL1 inh confirm 61.9.
Screening Oc1[nH]c2ccc(Br)cc2c1N=Nc1ccc(F)cc1 returned MCL1 BIM primary active, Bcl-xL conf 143 and MCL1 inh confirm 198.
Cc1ccc(C)c(-n2c3nc(=O)[nH]c(=O)c-3cc3cc([N+](=O)[O-])ccc32)c1 was read as Mcl1 Noxa PPI inactive, Bim-Mcl-1 inactive, RBBP9 inhibitor inactive, Mcl1-Bid inh inactive, MCL1 BIM primary 86.7, EBV gp42 block 58.7, Bcl-xL conf 50.7 and MCL1 inh confirm 74.0.
`NS(=O)(=O)c1ccc(NC(=O)COC(=O)c2cc3ccccc3cc2O)cc1` gave Mcl1 Noxa PPI inactive, RBBP9 inhibitor inactive, Mcl1-Bid inh inactive, MCL1 BIM primary inactive and EBV gp42 block inactive.
For CCOc1cccc(NC(=O)C2CC(=O)N(C)C(=Nc3cccc(F)c3)S2)c1 (configuration not stated) the results were Mcl1 Noxa PPI inactive, Bim-Mcl-1 inactive, RBBP9 inhibitor inactive, Mcl1-Bid inh inactive, MCL1 BIM primary 42.4, EBV gp42 block inactive, Bcl-xL conf inactive and MCL1 inh confirm inactive.
O=S(=O)(Nc1nccs1)c1ccc(F)cc1 was read as Mcl1 Noxa PPI inactive, Bim-Mcl-1 inactive, RBBP9 inhibitor inactive, Mcl1-Bid inh inactive, MCL1 BIM primary inactive and EBV gp42 block inactive.
C=CCN(CC=C)Cc1cc(=O)n2c(-c3ccccc3)csc2n1 was read as MCL1 BIM primary inactive.
COCCCn1c(=O)/c(=C\c2ccccc2OC(F)F)s/c1=C(/C#N)C(=O)N1CCOCC1 was read as Mcl1 Noxa PPI inactive, Bim-Mcl-1 inactive, RBBP9 inhibitor inactive, Mcl1-Bid inh inactive, MCL1 BIM primary active, EBV gp42 block inactive, Bcl-xL conf inactive and MCL1 inh confirm inactive.
COc1ccc2[nH]c(C(=O)O)c(CCNC(=O)/C=C/c3ccc(O)c(OC)c3)c2c1 was read as MCL1 BIM primary inactive.
For Cc1cc(C)cc(NC(=O)/C=C/c2ccc([N+](=O)[O-])s2)c1 the results were Mcl1 Noxa PPI inactive, Bim-Mcl-1 inactive, RBBP9 inhibitor inactive, Mcl1-Bid inh inactive, MCL1 BIM primary inactive and EBV gp42 block inactive.
Screening N#C/C(C(N)=O)=C1/SC=C(c2ccccc2)N1c1ccccc1 returned Mcl1 Noxa PPI inactive, RBBP9 inhibitor inactive, Mcl1-Bid inh inactive, MCL1 BIM primary inactive and EBV gp42 block inactive.
`COc1ccc(NC(=O)CN2CCCCCC2)cc1OC` gave MCL1 BIM primary inactive.
Screening Cc1oc(-c2cc(F)cc(F)c2)nc1CN1CCSCC1 returned Mcl1 Noxa PPI inactive, Bim-Mcl-1 inactive, RBBP9 inhibitor inactive, Mcl1-Bid inh inactive, MCL1 BIM primary inactive and EBV gp42 block inactive.
Screening CCOC(=O)c1ccc(NS(=O)(=O)c2ccc3c(c2)NC(=O)CCS3)cc1 returned MCL1 BIM primary inactive.
For CCOC(=O)c1c(C)oc2c1c(C=NCc1ccccn1)c(O)c1ccccc12 the results were Mcl1 Noxa PPI inactive, Bim-Mcl-1 inactive, RBBP9 inhibitor inactive, Mcl1-Bid inh inactive and EBV gp42 block inactive.
`COCCCn1c(=NC(=O)c2ccccc2)c(C#N)cc2c(=O)n3cccc(C)c3nc21` gave Mcl1 Noxa PPI inactive, RBBP9 inhibitor inactive, Mcl1-Bid inh inactive, MCL1 BIM primary active, EBV gp42 block 52, Bcl-xL conf 76 and MCL1 inh confirm 105.
CC(C)NC(=O)CSc1nc(N)c(NC(=O)c2ccccc2F)c(=O)[nH]1 was read as Mcl1 Noxa PPI inactive, Bim-Mcl-1 inactive, RBBP9 inhibitor inactive, Mcl1-Bid inh inactive, MCL1 BIM primary inactive and EBV gp42 block inactive.
Screening CC(=O)C1=C(O)C(=O)N(c2cccc(Br)c2)C1c1ccccc1Cl (configuration not stated) returned MCL1 BIM primary inactive.
For COc1ccc(S(=O)(=O)/N=C2/NC(=O)/C(=C\c3ccco3)S2)cc1 the results were Mcl1 Noxa PPI inactive, Bim-Mcl-1 inactive, RBBP9 inhibitor inactive, Mcl1-Bid inh inactive, MCL1 BIM primary 55.3, EBV gp42 block inactive, Bcl-xL conf inactive and MCL1 inh confirm inactive.
For Cc1cccc(C(=O)N=c2c(C#N)cc3c(=O)n4cccc(C)c4nc3n2Cc2ccco2)c1 the results were Mcl1 Noxa PPI 86, Bim-Mcl-1 inactive, RBBP9 inhibitor inactive, Mcl1-Bid inh inactive, MCL1 BIM primary 64, EBV gp42 block inactive, Bcl-xL conf 38 and MCL1 inh confirm inactive.
For CCCCn1c(NCc2ccncc2)nc2ccccc21 the results were Mcl1 Noxa PPI inactive, Bim-Mcl-1 inactive, RBBP9 inhibitor inactive, Mcl1-Bid inh inactive, MCL1 BIM primary inactive and EBV gp42 block inactive.
For COc1ccccc1NC(=O)Cn1c(O)c(N=NC(=O)c2ccccc2O)c2ccccc21 the results were Mcl1 Noxa PPI inactive, Bim-Mcl-1 inactive, RBBP9 inhibitor inactive, Mcl1-Bid inh inactive, MCL1 BIM primary 50, EBV gp42 block inactive, Bcl-xL conf inactive and MCL1 inh confirm 62.
`CC(C)(C)c1ccc(C(=O)NCCC(=O)Nc2cc(Cl)ccc2N2CCOCC2)cc1` gave MCL1 BIM primary inactive.
CC(NC(=O)c1ccc2c(c1)C(=O)N(Cc1cccnc1)C2=O)c1ccccc1 (configuration not stated) was read as MCL1 BIM primary inactive.
For COc1cc([C@@H]2[C@H]3CN(C)CC=C3C(C#N)=C(N)C2(C#N)C#N)cc2c1OCO2 the results were Mcl1 Noxa PPI inactive, Bim-Mcl-1 inactive, RBBP9 inhibitor inactive, Mcl1-Bid inh inactive, MCL1 BIM primary 52, EBV gp42 block inactive, Bcl-xL conf inactive and MCL1 inh confirm inactive.
